Measured values published in paper PMC3268193 (British Journal of Pharmacology, 2012).
Substitutions are numbered along the chain they refer to. Entries after “also recorded” stand apart in the source; their conditions may differ.

How the values were obtained:
[1] = molecular target: T1, human P2X1 receptor WT (Homo sapiens, UniProt P51575); assay: Two-electrode voltage clamp, WT P2X1 receptor in Xenopus oocytes; format: cell-based
T1 sequence (P51575 1-399): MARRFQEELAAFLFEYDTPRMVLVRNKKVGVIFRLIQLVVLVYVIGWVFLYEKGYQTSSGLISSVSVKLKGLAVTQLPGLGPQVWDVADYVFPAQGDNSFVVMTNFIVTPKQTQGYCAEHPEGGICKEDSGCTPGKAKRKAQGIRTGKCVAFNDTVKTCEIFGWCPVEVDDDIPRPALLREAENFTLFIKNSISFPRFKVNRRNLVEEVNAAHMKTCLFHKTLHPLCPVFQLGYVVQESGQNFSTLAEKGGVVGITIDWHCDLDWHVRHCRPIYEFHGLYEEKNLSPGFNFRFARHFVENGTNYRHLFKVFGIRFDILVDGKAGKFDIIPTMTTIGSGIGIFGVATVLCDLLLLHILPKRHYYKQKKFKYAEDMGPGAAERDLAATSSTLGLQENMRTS

[2] = molecular target: T2, human P2X2 receptor WT (Homo sapiens, UniProt Q9UBL9); assay: Two-electrode voltage clamp, WT P2X2 receptor in Xenopus oocytes; format: cell-based; settings: P2X2 WT
T2 sequence (Q9UBL9 1-471): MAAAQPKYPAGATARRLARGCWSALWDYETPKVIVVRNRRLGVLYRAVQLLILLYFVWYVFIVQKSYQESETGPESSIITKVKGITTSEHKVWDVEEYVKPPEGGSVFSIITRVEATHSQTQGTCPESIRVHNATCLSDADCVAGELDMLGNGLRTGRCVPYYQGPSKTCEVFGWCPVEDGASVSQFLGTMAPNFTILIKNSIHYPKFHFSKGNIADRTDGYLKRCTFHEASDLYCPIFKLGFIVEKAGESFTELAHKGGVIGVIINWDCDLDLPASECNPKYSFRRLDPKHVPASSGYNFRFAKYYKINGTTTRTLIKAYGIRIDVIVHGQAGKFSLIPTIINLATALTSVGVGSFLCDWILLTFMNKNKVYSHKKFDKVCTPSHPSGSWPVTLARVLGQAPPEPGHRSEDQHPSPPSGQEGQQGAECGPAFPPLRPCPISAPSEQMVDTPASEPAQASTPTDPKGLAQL

[3] = molecular target: T3, P2X1 Cys2(1-6) chimera (Homo sapiens, UniProt P51575, A118P/A137L/A141G/A151Y/D154G/DEL120-123/E128S/F152Y/G124S/G131D/I144L/I161V/INS125RVHNAT/INS150P/K127L/K136E/K138D/K140L/K148R/N153Q/P134A/Q142N/R139M/S130A/T133V/T155P/V156S); assay: Two-electrode voltage clamp, chimera P2X1 Cys2; format: cell-based; settings: P2X1 Cys2(1-6)
T3 sequence (P51575 with tags, fused parts or gaps A118P/DEL120-123/G124S/INS125RVHNAT/K127L/E128S/S130A/G131D/T133V/P134A/K136E/A137L/K138D/R139M/K140L/A141G/Q142N/I144L/K148R/INS150P/A151Y/F152Y/N153Q/D154G/T155P/V156S/I161V): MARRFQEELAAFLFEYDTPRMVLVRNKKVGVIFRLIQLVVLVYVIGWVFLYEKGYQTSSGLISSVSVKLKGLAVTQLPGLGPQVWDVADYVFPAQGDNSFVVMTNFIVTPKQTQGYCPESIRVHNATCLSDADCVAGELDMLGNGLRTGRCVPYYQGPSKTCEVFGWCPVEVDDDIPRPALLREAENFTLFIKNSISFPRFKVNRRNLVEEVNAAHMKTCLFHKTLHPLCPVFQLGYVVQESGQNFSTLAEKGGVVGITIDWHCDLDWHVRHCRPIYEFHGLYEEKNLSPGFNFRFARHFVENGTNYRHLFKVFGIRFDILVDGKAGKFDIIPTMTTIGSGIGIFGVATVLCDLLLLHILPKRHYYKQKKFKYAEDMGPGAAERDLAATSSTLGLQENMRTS

[4] = molecular target: T4, P2X2 receptor mutant D136K (Homo sapiens, UniProt Q9UBL9, D148K); assay: Two-electrode voltage clamp, P2X2 mutant D136K; format: cell-based; settings: read-out: ATP EC50
T4 sequence (Q9UBL9 1-471 D148K): T2 sequence (Q9UBL9 1-471) with D148K

[5] = system: P2X1 Del mutant receptor; assay: Two-electrode voltage clamp, deletion mutant P2X1 Del; format: cell-based, human; settings: ATP 100 µM, up to 10 mM
Summary of the method: (§1)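 Human P2X1 deletion-mutant cRNA made by T7 in vitro transcription and injected into stage V Xenopus laevis oocytes. Oocytes kept at 18°C in ND96 (pH 7.5, with gentamicin) and recorded 2–6 days later. Two-electrode voltage clamp at −60 mV, with 1.8 mM BaCl2 replacing CaCl2 in the bath.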

[6] = molecular target: T5, DelD P2X1 receptor (Homo sapiens, UniProt P51575, D154F/DEL118-152/DEL160-165/K157P/V156D); assay: Two-electrode voltage clamp, deletion mutant DelD P2X1; format: cell-based; settings: ATP up to 10 mM
T5 sequence (P51575 with tags, fused parts or gaps DEL118-152/D154F/V156D/K157P/DEL160-165): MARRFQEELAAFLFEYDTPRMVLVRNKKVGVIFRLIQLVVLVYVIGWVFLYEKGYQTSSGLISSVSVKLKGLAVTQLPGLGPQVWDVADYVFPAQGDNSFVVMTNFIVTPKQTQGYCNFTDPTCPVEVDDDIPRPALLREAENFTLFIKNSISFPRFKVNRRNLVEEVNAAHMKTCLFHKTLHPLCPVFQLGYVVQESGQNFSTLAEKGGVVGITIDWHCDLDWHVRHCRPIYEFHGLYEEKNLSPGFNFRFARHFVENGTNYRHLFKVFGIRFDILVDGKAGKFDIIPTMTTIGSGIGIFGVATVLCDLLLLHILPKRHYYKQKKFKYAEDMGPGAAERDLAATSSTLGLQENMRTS
Summary of the method: as §1

[7] = molecular target: Dictyostelium P2X receptors; settings: read-out: EC50 for ATP; ref Ludlow et al., 2009; cited from earlier work

- Decay Time ([1]; P2X1 WT, 100% to 50% decay of current): 495 ± 45 ms
- Peak amplitude of inward current ([1]; WT P2X1, ATP 100 µM, n = 12): −9188 ± 590 nA
- EC50 ([1]; read-out: ATP EC50, P2X1 WT): ~0.75 µM
- Decay of current ([2]; 100 µM ATP, 3 s application): no decay at end of 3 s pulse
- EC50 ([2]; read-out: ATP EC50): ~10 µM
- Decay Time ([3]; 100% to 50% decay): 1305 ± 176 ms
- EC50 ([3]; read-out: ATP EC50): ~3 µM
- EC50 [4]: 3.87 µM
- ATP-evoked current [6]: little or no response
Structure (SMILES): Nc1ncnc2c1ncn2[C@@H]1O[C@H](COP(=O)(O)OP(=O)(O)OP(=O)(O)O)[C@@H](O)[C@H]1O [ATP]
- ATP-evoked current [5]: barely detectable inward currents; also recorded: ineffective
- EC50 [7]: 100 to 500 µM
